{"source": "paper PMC6664420", "about": "(Drug Design, Development and Therapy, 2019)", "key": {"[1]": {"conditions": "no method or reference given; cited from earlier work"}, "[2]": {"assay": "Pharmacokinetics after a single oral dose in healthy volunteers", "type": "in vivo, human", "method_in_brief": "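Healthy men aged 20–50 y received a double-blind single oral dose of test compound mesylate (40–1280 mg) fasted; at 640 mg, dosing was repeated fed in period 2. Plasma was sampled from predose to 48 h, and urine was collected over 0–6, 6–12, 12–24 and 24–48 h. Analysis was UPLC-MS/MS, positive mode. Non-compartmental: linear-up/log-down AUC0-t. Dose proportionality used 95% CI of log-log slope. Food effect used a mixed-model GMR with 90% CI.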"}, "[3]": {"conditions": "rats; ref Investigator's brochure, unpublished data; cited from earlier work"}, "[4]": {"assay": "Safety and tolerability after a single oral dose in healthy volunteers", "type": "in vivo, human", "method_in_brief": "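Single-dose, double-blind, placebo-controlled (8:2 active:placebo) escalation in healthy men; tolerability through 48 h post-dose decided escalation. Monitoring covered AEs, physical exam, vital signs, 12-lead ECG, clinical laboratory tests, protein electrophoresis, and continuous pulse oximetry for 4 h post-dose. QTcmax and ΔQTcmax per dose group were compared with placebo by ANOVA and Dunnett's test, P<0.05.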"}, "[5]": {"conditions": "cited from earlier work"}, "Streptococcus pneumonia": {"tested_on": "Streptococcus pneumonia", "conditions": "ref Investigator's brochure, unpublished data; cited from earlier work"}, "Gram-negative pathogens": {"tested_on": "Gram-negative pathogens", "conditions": "ref Investigator's brochure, unpublished data; cited from earlier work"}, "hERG current": {"tested_on": "hERG current", "conditions": "preclinical study; ref Investigator's brochure, unpublished data; cited from earlier work"}, "[6]": {"conditions": "mice model; no method or reference given; cited from earlier work"}, "[7]": {"conditions": "all groups, total includes 1 placebo case per Table 2"}}, "data": [{"smiles": "CC(C)(C)[C@H](NC(=O)[C@H](CC1CCCC1)CN(O)C=O)C(=O)N1CCC(NCc2cc(F)c(F)cc2F)CC1", "note": "[IDP-73152]", "values": [{"measurement": "bound to plasma protein", "setting": "[1]", "result": 95.4, "unit": "%"}, {"measurement": "effect of food on terminal half-life", "setting": "[2]; 640 mg, fed vs fasted, P=0.779", "result": "not affected by food intake"}, {"measurement": "GMR (with 90% CI) of AUC0-t, fed vs fasted", "setting": "[2]; 640 mg, high-fat meal", "result": "0.862 (0.811–0.917)"}, {"measurement": "GMR (with 90% CI) of Cmax, fed vs fasted", "setting": "[2]; 640 mg, high-fat meal", "result": "0.638 (0.563–0.723)"}, {"measurement": "decrease of Cmax by food", "setting": "[2]; 640 mg, high-fat meal, fed vs fasted", "result": 36.2, "unit": "%"}, {"measurement": "decrease of Cmax by food", "setting": "[2]; 640 mg, high-fat meal, fed vs fasted, listed as IDP-73152 mesylate", "result": 36, "unit": "%"}, {"measurement": "dose proportionality of AUC0-t", "setting": "[2]; all dose ranges (40–1280 mg)", "result": "more than dose-proportional"}, {"measurement": "dose proportionality of AUC0-t", "setting": "[2]; range of 40–320 mg", "result": "dose-proportional"}, {"measurement": "plasma level relative to MIC", "setting": "[2]; single dose of 1280 mg, 12 hrs post-dose", "result": "above MIC level"}, {"measurement": "distribution coefficient of the liver", "setting": "[3]", "result": "approximately 6.0"}, {"measurement": "distribution coefficient of the lung", "setting": "[3]", "result": "~3.5"}, {"measurement": "Incidence of drug-related AE: Diarrhoea", "setting": "[4]; 160 mg, N=8", "result": 1}, {"measurement": "Incidence of drug-related AE: Nausea", "setting": "[4]; 160 mg, N=8", "result": 1}, {"measurement": "Incidence of drug-related AE: Abdominal pain", "setting": "[4]; 320 mg, N=8", "result": 1}, {"measurement": "Incidence of drug-related AE: Epigastric discomfort", "setting": "[4]; 320 mg, N=8", "result": 1}, {"measurement": "Incidence of drug-related AE: Abdominal discomfort", "setting": "[4]; 640 mg, fasted state, N=8", "result": 1}, {"measurement": "Incidence of drug-related AE: Headache", "setting": "[4]; 1280 mg, N=8", "result": 1}, {"measurement": "Incidence of drug-related AE: Nausea", "setting": "[4]; 1280 mg, N=8", "result": 4}, {"measurement": "severity of AEs", "setting": "[4]; all dose groups", "result": "mild severity and not serious"}, {"measurement": "drug-related headache, total", "setting": "[4]; [7]", "result": 2, "unit": "cases"}, {"measurement": "drug-related nausea, total", "setting": "[4]; [7]", "result": 6, "unit": "cases"}, {"measurement": "tolerability", "setting": "[4]; single oral dose of up to 1280 mg", "result": "well tolerated"}, {"measurement": "in vitro antimicrobial activity, minimal inhibitory concentration (MIC)", "setting": "[5]", "result": "comparable to that of linezolid and vancomycin"}, {"measurement": "PK/PD dependence of the antibiotic effect", "setting": "Streptococcus pneumonia", "result": "AUC-dependent"}, {"measurement": "MIC against Gram-negative pathogens", "setting": "Gram-negative pathogens", "result": "unfavorable MIC value"}, {"measurement": "inhibition of the hERG current", "setting": "hERG current", "result": "concentration-dependent inhibition"}, {"measurement": "mean tmax", "setting": "[6]", "result": 30, "unit": "min"}, {"measurement": "terminal half-life", "setting": "[6]", "result": 63, "unit": "min"}, {"measurement": "volume of distribution", "setting": "[6]", "result": 1.71, "unit": "L/kg"}]}]}
